Measured values published in ChEMBL document CHEMBL1148578, “Synthesis and biological evaluation of 6-(alkyn-1-yl)furo[2,3-d]pyrimidin-2(3H)-one base and nucleoside derivatives” (J Med Chem, 2006).

Legend:
Human alphaherpesvirus 3 [1] = experiment: Antiviral activity against Varicella-Zoster virus YS/R strain; format: functional, organism-based; conditions: Human alphaherpesvirus 3, YS/R
In short: (§1)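 HEL cell monolayers were infected with VZV (TK⁻ strains YS/R and 07/1) for 2 h. Residual virus was then removed and medium with graded compound concentrations was added, in duplicate. After 5 days at 37 °C, cells were ethanol-fixed and Giemsa-stained, and plaques were counted microscopically.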

Human alphaherpesvirus 3 [2] = experiment: Antiviral activity against Varicella-Zoster virus 07/1 strain; format: functional, organism-based; conditions: Human alphaherpesvirus 3, 07/1; in short: as §1
Human betaherpesvirus 5 [3] = experiment: Antiviral activity against human cytomegalovirus AD169 strain; format: functional, organism-based; conditions: Human betaherpesvirus 5, AD169
In short: (§2)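 Virus was removed and medium with graded compound concentrations was added, in duplicate. After 7 days at 37 °C, cells were ethanol-fixed and Giemsa-stained, and cytopathogenicity was scored microscopically.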

Human alphaherpesvirus 3 [4] = experiment: Antiviral activity against Varicella-Zoster virus YS strain; format: functional, organism-based; conditions: Human alphaherpesvirus 3, YS
HEL = experiment: Cytotoxic activity against cultured human embryonic lung (HEL) cells; format: functional
In short: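 HEL cells were seeded at 5 × 10³/well and grown for 24 h, then exposed to graded compound concentrations for 3 days at 37 °C. MCC was the lowest concentration giving microscopically visible alteration of cell morphology.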

Human betaherpesvirus 5 [5] = experiment: Antiviral activity against human cytomegalovirus Davis strain; format: functional, organism-based; conditions: Human betaherpesvirus 5, Davis; in short: as §2

SMILES | EC50 (Human alphaherpesvirus 3 [1]) | EC50 (Human alphaherpesvirus 3 [2]) | EC50 (Human betaherpesvirus 5 [3]) | EC50 (Human alphaherpesvirus 3 [4]) | EC50 (Human betaherpesvirus 5 [5]) | CC50 (HEL) | MCC (HEL)
CCCCC#Cc1cc2cn([C@@H]3O[C@H](CO)[C@@H](O)[C@@H]3O)c(=O)nc2o1 | 63 µM | > 144 µM | > 144 µM | > 144 µM | > 144 µM | > 144 µM | > 144 µM
CCCCCCCCCCC#Cc1cc2cn([C@H]3C[C@H](O)[C@@H](CO)O3)c(=O)nc2o1 | 2.5 µM | ≥ 6 µM | > 4.8 µM | ≥ 5.7 µM | > 4.8 µM | 36 µM | 30 µM
Nc1nc2c(ncn2COC(CO)CO)c(=O)[nH]1 [GANCICLOVIR] |  |  |  |  | 8.7 µM | > 197 µM | > 197 µM
Nc1nc2c(ncn2COCCO)c(=O)[nH]1 [ACYCLOVIR] |  |  |  |  |  | > 889 µM | > 222 µM
CCCCCCCCC#Cc1cc2cn([C@@H]3O[C@H](CO)[C@@H](O)[C@H]3O)c(=O)nc2o1 | 6.2 µM | ≥ 12 µM | 7.3 µM | > 12 µM | ≥ 9.3 µM | 62 µM | 49 µM
O=c1[nH]c(=O)n([C@H]2C[C@H](O)[C@@H](CO)O2)cc1/C=C/Br [BRIVUDINE] | ≥ 126 µM | ≥ 99 µM |  | 0.01 µM |  | > 150 µM | > 150 µM
CCCCCCC#Cc1cc2cn([C@@H]3O[C@H](CO)[C@@H](O)[C@@H]3O)c(=O)nc2o1 | 21 µM | 34 µM | > 53 µM | ≥ 43 µM | > 53 µM | > 53 µM | 133 µM
CCCCCCC#Cc1cc2cn([C@H]3C[C@H](O)[C@@H](CO)O3)c(=O)nc2o1 | 22 µM | 25 µM | 21 µM | 1.5 µM | 19 µM | 138 µM | ≥ 97 µM
CCCCCCCCCCC#Cc1cc2cn([C@@H]3O[C@H](CO)[C@@H](O)[C@H]3O)c(=O)nc2o1 | 3.5 µM | 4.6 µM | > 4.6 µM | > 4.6 µM | > 4.6 µM | 44 µM | 12 µM
CCCCCCCCCCC#Cc1cc2cn([C@@H]3O[C@H](CO)[C@@H](O)[C@@H]3O)c(=O)nc2o1 | 5.7 µM | > 12 µM | > 12 µM | ≥ 16 µM | > 12 µM | 116 µM | 46 µM
CCCCCCCCC#Cc1cc2cn([C@H]3C[C@H](O)[C@@H](CO)O3)c(=O)nc2o1 | 6.5 µM | > 13 µM | 7.4 µM | 2.7 µM | 7.6 µM | 77 µM | 52 µM
CCCCCCC#Cc1cc2cn([C@@H]3O[C@H](CO)[C@@H](O)[C@H]3O)c(=O)nc2o1 | 19 µM | 39 µM | > 133 µM | ≥ 39 µM | > 53 µM | > 133 µM | ≥ 133 µM
CCCCCCCCC#Cc1cc2cn([C@@H]3O[C@H](CO)[C@@H](O)[C@@H]3O)c(=O)nc2o1 | 3.7 µM | 11 µM | > 12 µM | ≥ 11 µM | 12 µM | > 124 µM | 49 µM

Further lines, with some results ahead:

EC50 (Human alphaherpesvirus 3 [1]) | EC50 (Human alphaherpesvirus 3 [2]) | EC50 (Human betaherpesvirus 5 [3]) | EC50 (Human alphaherpesvirus 3 [4]) | EC50 (Human betaherpesvirus 5 [5]) | SMILES | CC50 (HEL) | MCC (HEL)
90 µM | ≥ 135 µM | > 150 µM | 87 µM | > 150 µM | CCCCC#Cc1cc2cn([C@H]3C[C@H](O)[C@@H](CO)O3)c(=O)nc2o1 | > 150 µM | > 150 µM
> 175 µM | > 70 µM | > 175 µM | > 175 µM | > 175 µM | CCCCCCCCC#Cc1cc2cn(C)c(=O)nc2o1 | > 175 µM | > 175 µM
23 µM | > 77 µM | 31 µM | ≥ 89 µM | 37 µM | CCCCCCC#Cc1cc2cn(C)c(=O)nc2o1 | > 194 µM | 194 µM
> 87 µM | > 87 µM | > 217 µM | 217 µM | 139 µM | CCCCC#Cc1cc2cn(C)c(=O)nc2o1 | > 217 µM | ≥ 217 µM
52 µM | 144 µM | > 144 µM | ≥ 113 µM | > 144 µM | CCCCC#Cc1cc2cn([C@@H]3O[C@H](CO)[C@@H](O)[C@H]3O)c(=O)nc2o1 | > 144 µM | > 144 µM
> 150 µM | > 150 µM | > 150 µM | > 150 µM | > 150 µM | CCCCCCCCCCC#Cc1cc2cn(C)c(=O)nc2o1 | > 150 µM | > 150 µM
